Calls of active or inactive are those of the source. No cut-off for these calls is given here.
Experiments:
[1] = system: Leishmania donovani; assay: Antileishmanial activity against Leishmania donovani MHOM/IN/80/DD8 amastigote forms harboring luciferase gene infected in mouse J774 cells at 25 uM after 72 hrs by Steady-Glo reagent based luminescence assay relative to control; type: functional; conditions: MHOM/IN/80/DD8, J774, 72 h, read-out: GI
Procedure, shortened: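 Stationary-phase luciferase-expressing Dd8 promastigotes infected into J774 macrophages (4×10^4/mL seeded, 24 h, 37 °C, 5% CO2) at 1:8 macrophage:parasite for 24 h. Non-internalised parasites washed off. Compounds added at 50 and 25 µM in RPMI/10% FBS for 72 h. Lysis with Steady-Glo luciferin reagent plus PBS, luminescence read. Inhibition relative to untreated infected controls.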

[2] = system: Leishmania donovani; assay: Antileishmanial activity against Leishmania donovani MHOM/IN/80/DD8 promastigote forms harboring luciferase gene after 72 hrs by Steady-Glo reagent based luminescence assay; type: functional; conditions: MHOM/IN/80/DD8, 72 h
Procedure, shortened: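 Exponential-phase Dd8-Luc promastigotes at 1×10^6/mL in M199 with 10% FBS, 24 °C, given 50 and 25 µM for 72 h. Vehicle 0.1% DMSO. Steady-Glo added 1:1, luminescence (RLU) read. IC50 from four-parameter Hill regression, derived only where inhibition exceeded 90%. Means of at least three independent experiments.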

[3] = Cytotoxicity against African green monkey Vero cells assessed as cell viability up to 200 uM after 72 hrs by MTT assay relative to control; type: cell-based; conditions: chlorocebus sabaeus, read-out: Activity
[4] = system: Leishmania donovani; assay: Antileishmanial activity against Leishmania donovani MHOM/IN/80/DD8 promastigote forms harboring luciferase gene at 50 uM up to 72 hrs by MTT assay relative to control; type: functional; conditions: MHOM/IN/80/DD8, 72 h
[5] = Metabolic stability in mouse liver S9 fractions at 1 mM after 60 mins in presence of NADPH by HPLC method; type: ADME; conditions: read-out: Stability
[6] = system: Leishmania donovani; assay: Antileishmanial activity against Leishmania donovani amastigote forms infected in Balb/c mouse assessed as inhibition of parasitic burden in liver at 50 mg/kg, ip administered for 5 consecutive days measured on day 7 post last treatment by Giemsa staining based assay relative to control; type: functional; conditions: 168 h
[7] = system: Leishmania donovani; assay: Antileishmanial activity against Leishmania donovani amastigote forms infected in Balb/c mouse assessed as inhibition of parasitic burden in spleen at 50 mg/kg, ip administered for 5 consecutive days measured on day 7 post last treatment by Giemsa staining based assay relative to control; type: functional; conditions: 168 h
[8] = system: Leishmania donovani; assay: Antileishmanial activity against Leishmania donovani amastigote forms infected in Balb/c mouse assessed as inhibition of parasitic burden in spleen at 100 mg/kg, ip administered for 5 consecutive days measured on day 7 post last treatment by Giemsa staining based assay relative to control; type: functional; conditions: 168 h
[9] = system: Leishmania donovani; assay: Antileishmanial activity against Leishmania donovani amastigote forms infected in Balb/c mouse assessed as inhibition of parasitic burden in spleen at 200 mg/kg, ip administered for 5 consecutive days measured on day 7 post last treatment by Giemsa staining based assay relative to control; type: functional; conditions: Leishmania donovani, ip, 168 h
[10] = system: Mus musculus; assay: Toxicity in Balb/c mouse infected with Leishmania donovani amastigote forms assessed as changes in body weight at 12.5 to 200 mg/kg, ip co-treated with 5 to 25 mg/kg, po miltefosine for 5 consecutive days; type: organism-based; conditions: in vivo
[11] = system: Leishmania donovani; assay: Antileishmanial activity against Leishmania donovani amastigote forms infected in Balb/c mouse assessed as reduction in liver weight at 12.5 to 200 mg/kg, ip administered for 5 consecutive days; type: functional, organism-based
[12] = system: Leishmania donovani; assay: Antileishmanial activity against Leishmania donovani amastigote forms infected in Balb/c mouse assessed as reduction in spleen weight at 12.5 to 200 mg/kg, ip administered for 5 consecutive days; type: functional, organism-based
[13] = system: Mus musculus; assay: Increase in IFN-gamma level in Balb/c mouse splenocytes infected with Leishmania donovani amastigote forms at 25 mg/kg, ip co-treated with 5 mg/kg, po miltefosine administered for 5 consecutive days measured on day 4 post last treatment by sandwich ELISA relative to control; type: functional
Procedure, shortened: (§1)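 Splenocytes (2×10^6) from treated infected BALB/c mice taken on day 4 or 7 post-treatment. Cultured in phenol-red-free RPMI 1640 with 5 μg/mL soluble L. donovani antigen for 72 h at 37 °C, 5% CO2. Supernatant cytokines measured by sandwich ELISA against a standard curve. Mean ± SD, n = 5 mice per group, three independent experiments.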

[14] = system: Mus musculus; assay: Increase in TNFalpha level in Balb/c mouse splenocytes infected with Leishmania donovani amastigote forms at 25 mg/kg, ip co-treated with 5 mg/kg, po miltefosine administered for 5 consecutive days measured on day 4 post last treatment by sandwich ELISA relative to control; type: functional
Procedure, shortened: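 BALB/c mice infected with L. donovani (15 days); treatment for 5 consecutive days, test compound i.p. in 8% DMSO/water, miltefosine oral in TDW; sacrificed day 4 and day 7 post-treatment, n = 5 per group. Splenocytes (2×10^6) cultured 72 h in phenol red-free RPMI 1640 with 5 μg/mL SLA; supernatant cytokines by sandwich ELISA.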

[15] = system: Mus musculus; assay: Decrease in TGFbeta level in Balb/c mouse splenocytes infected with Leishmania donovani amastigote forms at 25 mg/kg, ip co-treated with 5 mg/kg, po miltefosine administered for 5 consecutive days measured on day 4 post last treatment by sandwich ELISA relative to control; type: functional; procedure, shortened: as §1
[16] = system: Mus musculus; assay: Increase in iNOS mRNA expression level in Balb/c mouse splenocytes infected with Leishmania donovani amastigote forms at 25 mg/kg, ip for 5 consecutive days measured on day 4 post last treatment by RT-PCR assay relative to control; type: functional
Procedure, shortened: (§2)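 Infected BALB/c mice dosed for 5 consecutive days (test compound i.p. in 8% DMSO, miltefosine oral), n = 5 per group; splenocytes taken day 4 and day 7 post-treatment. Total RNA extracted and iNOS mRNA quantified by real-time PCR, normalized to mouse β-actin, expressed as fold change over uninfected controls.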

[17] = system: Mus musculus; assay: Increase in iNOS mRNA expression level in Balb/c mouse splenocytes infected with Leishmania donovani amastigote forms at 25 mg/kg, ip for 5 consecutive days measured on day 7 post last treatment by RT-PCR assay relative to control; type: functional; procedure, shortened: as §2
[18] = system: Leishmania donovani; assay: Induction of mitochondrial membrane potential loss in Leishmania donovani MHOM/IN/80/DD8 promastigote forms at 50 uM after 6 hrs by JC-1 staining based flow cytometry (reference value: 5.02%); type: functional
[19] = system: Leishmania donovani; assay: Induction of mitochondrial membrane potential loss in Leishmania donovani MHOM/IN/80/DD8 promastigote forms at 50 uM after 12 hrs by JC-1 staining based flow cytometry (reference value: 5.02%); type: functional
[20] = AUC (0 to infinity) in Swiss mouse at 50 mg/kg, po by LC-MS/MS analysis; type: ADME, organism-based; parameters: dose 50 mg/kg, route oral, time infinity; conditions: in vivo
[21] = system: Leishmania donovani; assay: Antileishmanial activity against Leishmania donovani amastigote forms infected in Balb/c mouse assessed as inhibition of parasitic burden in liver at 25 mg/kg, ip administered for 5 consecutive days measured on day 7 post last treatment by Giemsa staining based assay relative to control; conditions: 168 h
[22] = system: Leishmania donovani; assay: Antileishmanial activity against Leishmania donovani amastigote forms infected in Balb/c mouse assessed as inhibition of parasitic burden in spleen at 25 mg/kg, ip administered for 5 consecutive days measured on day 7 post last treatment by Giemsa staining based assay relative to control; conditions: 168 h

`COc1ccc(C2C3=C(CCC3=O)Nc3c2c(-c2c[nH]c4ccccc24)nn3-c2ccc(Cl)c(Cl)c2)cc1OC` (configuration not stated) gave an inhibition of growth at 25 µM [1] of 96.8%, an IC50 [2] of 7.19 µM and a viability at 72 h [3] greater than 95%. It also gave an inhibition at 50 µM [4] greater than 95%, a remaining at 1 h, 1000 µM [5] of 45% and an inhibition in vivo at 50 mg/kg [6] greater than 93%. It also gave an inhibition in vivo at 50 mg/kg [7] greater than 91%, an inhibition in vivo at 100 mg/kg [8] of 90% and an inhibition in vivo at 200 mg/kg [9] of 90%. For the same compound, the Activity [10] was “Non-Toxic”, the Activity [11] was “Active” and the Activity [12] was “Active”. The “fold change (FC)” value [13] was 9.1, the “fold change (FC)” value [14] was 7.4 and the “inhibition (INH)” value [15] was 88%. The “fold change (FC)” value [16] was 4.9, the “fold change (FC)” value [17] was 3.3 and the Activity [18] was 15.2%. For the same compound, the Activity [19] was 32.9%, the AUC(0-inf) [20] was 31.7 µM·h and the inhibition in vivo at 25 mg/kg [21] was greater than 48%. For the same compound, the inhibition in vivo at 25 mg/kg [22] was greater than 59%.

— ChEMBL document CHEMBL3992522, “Antileishmanial Activity of Pyrazolopyridine Derivatives and Their Potential as an Adjunct Therapy with Miltefosine” (J Med Chem, 2017)
